Measurements reported in ChEMBL document CHEMBL2146466, “Evaluation of dimerization-inhibitory activities of cyclic peptides containing a β-hairpin loop sequence of the EGF receptor” (2012).
Activity calls are given as the source filed them. The calls are words filed in the database; no cut-off is given here. Where a SMILES comes first, the peptide text is derived from it.

What was measured:
[1] = target: Epidermal growth factor receptor (Homo sapiens) (UniProt P00533); assay: Inhibition of human recombinant EGF receptor dimerization expressed in A431 cells at 10 uM after 10 mins by immunoblotting analysis relative to control; assay type: cell-based; details: A-431
Summary of the method: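 Confluent A431 cells were solubilized in 20 mM HEPES pH 7.4 with 1% Triton X-100, 10% glycerol, 1 mM EGTA and 1 mM PMSF, and the extract was spun at 250,000×g. Supernatant at 2 µg/µL protein was pre-treated 60 min with 10 µM peptide, then given 0.21 µM human EGF for 10 min. Cross-linking was with 1 mM BS³ for 10 min, quenched with glycine. Dimer and monomer were resolved by SDS-PAGE and anti-EGFR immunoblot, with ECL quantification. Dimer without peptide was set to 1.0; mean ± SD of at least three experiments in duplicate.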

[2] = target: Epidermal growth factor receptor (Homo sapiens) (UniProt P00533); assay: Human recombinant EGF receptor dimer amount expressed in A431 cells at 10 uM after 10 mins by immunoblotting analysis relative to control; details: A-431

Chain of Epidermal growth factor receptor (Homo sapiens) (P00533 whole entry): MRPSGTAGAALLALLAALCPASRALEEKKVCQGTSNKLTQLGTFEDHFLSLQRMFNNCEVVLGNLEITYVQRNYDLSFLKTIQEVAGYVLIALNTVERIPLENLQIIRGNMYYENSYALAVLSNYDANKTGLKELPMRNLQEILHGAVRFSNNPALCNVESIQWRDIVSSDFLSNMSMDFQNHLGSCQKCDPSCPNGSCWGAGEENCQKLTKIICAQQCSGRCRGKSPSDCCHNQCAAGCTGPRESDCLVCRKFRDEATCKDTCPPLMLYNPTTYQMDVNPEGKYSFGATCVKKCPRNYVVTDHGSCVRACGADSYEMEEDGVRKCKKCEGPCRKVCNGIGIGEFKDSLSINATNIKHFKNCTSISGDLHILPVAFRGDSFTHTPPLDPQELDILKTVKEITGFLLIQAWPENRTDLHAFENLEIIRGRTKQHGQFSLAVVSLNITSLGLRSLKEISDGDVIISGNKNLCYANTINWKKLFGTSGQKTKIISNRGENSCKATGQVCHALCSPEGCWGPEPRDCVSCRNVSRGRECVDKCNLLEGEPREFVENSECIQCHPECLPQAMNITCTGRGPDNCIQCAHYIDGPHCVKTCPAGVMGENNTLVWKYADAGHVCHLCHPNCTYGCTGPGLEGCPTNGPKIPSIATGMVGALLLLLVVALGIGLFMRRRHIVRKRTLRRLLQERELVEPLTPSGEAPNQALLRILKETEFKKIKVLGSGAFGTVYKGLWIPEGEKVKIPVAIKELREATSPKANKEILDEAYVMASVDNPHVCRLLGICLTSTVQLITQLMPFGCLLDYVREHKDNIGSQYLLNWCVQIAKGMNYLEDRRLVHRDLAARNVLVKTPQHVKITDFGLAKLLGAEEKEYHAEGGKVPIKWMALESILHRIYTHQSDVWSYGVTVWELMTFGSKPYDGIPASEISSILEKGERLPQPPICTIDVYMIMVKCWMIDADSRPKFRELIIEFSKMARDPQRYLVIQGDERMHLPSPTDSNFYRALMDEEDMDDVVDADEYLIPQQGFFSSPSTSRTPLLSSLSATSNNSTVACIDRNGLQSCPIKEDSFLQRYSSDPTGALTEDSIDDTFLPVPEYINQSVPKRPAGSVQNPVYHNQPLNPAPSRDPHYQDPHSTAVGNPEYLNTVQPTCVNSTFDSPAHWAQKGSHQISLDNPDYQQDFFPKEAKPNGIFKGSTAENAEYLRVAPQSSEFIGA

SMILES	inhibition [1]	residual activity [2] [%]
CSCC[C@@H]1NC(=O)[C@H](CCC(N)=O)NC(=O)[C@H](Cc2ccc(O)cc2)NC(=O)[C@H]([C@@H](C)O)NC(=O)[C@H]([C@@H](C)O)NC(=O)[C@@H]2CCCN2C(=O)[C@H](CC(N)=O)NC(=O)[C@H](C)NC(=O)[C@@H](N)CSSC[C@@H](C(=O)O)NC1=O (HELM PEPTIDE1{C.A.N.P.T.T.Y.Q.M.C}$PEPTIDE1,PEPTIDE1,1:R3-10:R3$$$V2.0)	inactive	
CSCC[C@@H]1NC(=O)[C@H](CCC(N)=O)NC(=O)[C@H](Cc2ccc(O)cc2)NC(=O)[C@H]([C@@H](C)O)NC(=O)[C@H]([C@@H](C)O)NC(=O)[C@@H]2CCCN2C(=O)[C@H](CC(N)=O)NC(=O)[C@H](Cc2ccc(O)cc2)NC(=O)[C@H](CC(C)C)NC(=O)[C@H](CCSC)NC(=O)[C@H](CC(C)C)NC(=O)[C@@H](N)CSSC[C@@H](C(=O)O)NC(=O)[C@H](CCC(=O)O)NC(=O)[C@@H]2CCCN2C(=O)[C@H](C(C)C)NC(=O)[C@H](CC(=O)O)NC1=O (HELM PEPTIDE1{C.L.M.L.Y.N.P.T.T.Y.Q.M.D.V.P.E.C}$PEPTIDE1,PEPTIDE1,1:R3-17:R3$$$V2.0)	Active	
CSCC[C@@H]1NC(=O)[C@H](CCC(N)=O)NC(=O)[C@H](Cc2ccc(O)cc2)NC(=O)[C@H]([C@@H](C)O)NC(=O)[C@H]([C@@H](C)O)NC(=O)[C@@H]2CCCN2C(=O)[C@H](CC(N)=O)NC(=O)[C@H](Cc2ccc(O)cc2)NC(=O)[C@H](CC(C)C)NC(=O)[C@@H](N)CSSC[C@@H](C(=O)O)NC1=O (HELM PEPTIDE1{C.L.Y.N.P.T.T.Y.Q.M.C}$PEPTIDE1,PEPTIDE1,1:R3-11:R3$$$V2.0)		80
CSCC[C@@H]1NC(=O)[C@H](CCC(N)=O)NC(=O)[C@H](Cc2ccc(O)cc2)NC(=O)[C@H]([C@@H](C)O)NC(=O)[C@H]([C@@H](C)O)NC(=O)[C@@H]2CCCN2C(=O)[C@H](CC(N)=O)NC(=O)[C@H](Cc2ccc(O)cc2)NC(=O)[C@H](CC(C)C)NC(=O)[C@@H](N)CSSC[C@@H](C(=O)O)NC(=O)[C@H](CC(=O)O)NC1=O (HELM PEPTIDE1{C.L.Y.N.P.T.T.Y.Q.M.D.C}$PEPTIDE1,PEPTIDE1,1:R3-12:R3$$$V2.0)		80
CSCC[C@@H]1NC(=O)[C@H](CCC(N)=O)NC(=O)[C@H](Cc2ccc(O)cc2)NC(=O)[C@H]([C@@H](C)O)NC(=O)[C@H]([C@@H](C)O)NC(=O)[C@@H]2CCCN2C(=O)[C@H](CC(N)=O)NC(=O)[C@H](Cc2ccc(O)cc2)NC(=O)[C@H](CC(C)C)NC(=O)[C@H](CCSC)NC(=O)[C@@H](N)CSSC[C@@H](C(=O)O)NC(=O)[C@H](C(C)C)NC(=O)[C@H](CC(=O)O)NC1=O (HELM PEPTIDE1{C.M.L.Y.N.P.T.T.Y.Q.M.D.V.C}$PEPTIDE1,PEPTIDE1,1:R3-14:R3$$$V2.0)	Active	
CSCC[C@@H]1NC(=O)[C@H](CCC(N)=O)NC(=O)[C@H](Cc2ccc(O)cc2)NC(=O)[C@H]([C@@H](C)O)NC(=O)[C@H]([C@@H](C)O)NC(=O)[C@@H]2CCCN2C(=O)[C@H](CC(N)=O)NC(=O)[C@H](Cc2ccc(O)cc2)NC(=O)[C@H](CC(C)C)NC(=O)[C@H](CCSC)NC(=O)[C@H](CC(C)C)NC(=O)[C@@H]2CCCN2C(=O)[C@@H]2CCCN2C(=O)[C@@H](N)CSSC[C@@H](C(=O)O)NC(=O)CNC(=O)[C@H](CCC(=O)O)NC(=O)[C@@H]2CCCN2C(=O)[C@H](C(C)C)NC(=O)[C@H](CC(=O)O)NC1=O (HELM PEPTIDE1{C.P.P.L.M.L.Y.N.P.T.T.Y.Q.M.D.V.P.E.G.C}$PEPTIDE1,PEPTIDE1,1:R3-20:R3$$$V2.0)	Active	
C[C@@H]1NC(=O)[C@H](CCC(N)=O)NC(=O)[C@H](Cc2ccc(O)cc2)NC(=O)[C@H]([C@@H](C)O)NC(=O)[C@H]([C@@H](C)O)NC(=O)[C@@H]2CCCN2C(=O)[C@H](CC(N)=O)NC(=O)[C@H](Cc2ccc(O)cc2)NC(=O)[C@@H](N)CSSC[C@@H](C(=O)O)NC1=O (HELM PEPTIDE1{C.Y.N.P.T.T.Y.Q.A.C}$PEPTIDE1,PEPTIDE1,1:R3-10:R3$$$V2.0)		73
C[C@@H](O)[C@@H]1NC(=O)[C@H]([C@@H](C)O)NC(=O)[C@@H]2CCCN2C(=O)[C@H](CC(N)=O)NC(=O)[C@H](Cc2ccc(O)cc2)NC(=O)[C@@H](N)CSSC[C@@H](C(=O)N[C@@H](CC(=O)O)C(=O)O)NC(=O)[C@H](CCC(N)=O)NC(=O)[C@H](Cc2ccc(O)cc2)NC1=O (HELM PEPTIDE1{C.Y.N.P.T.T.Y.Q.C.D}$PEPTIDE1,PEPTIDE1,1:R3-9:R3$$$V2.0)	inactive	
CC(C)C[C@@H]1NC(=O)[C@H](CCC(N)=O)NC(=O)[C@H](Cc2ccc(O)cc2)NC(=O)[C@H]([C@@H](C)O)NC(=O)[C@H]([C@@H](C)O)NC(=O)[C@@H]2CCCN2C(=O)[C@H](CC(N)=O)NC(=O)[C@H](Cc2ccc(O)cc2)NC(=O)[C@@H](N)CSSC[C@@H](C(=O)O)NC1=O (HELM PEPTIDE1{C.Y.N.P.T.T.Y.Q.L.C}$PEPTIDE1,PEPTIDE1,1:R3-10:R3$$$V2.0)		73
CSCC[C@@H]1NC(=O)[C@H](CCC(N)=O)NC(=O)[C@H](Cc2ccc(O)cc2)NC(=O)[C@H]([C@@H](C)O)NC(=O)[C@H]([C@@H](C)O)NC(=O)[C@@H]2CCCN2C(=O)[C@H](CC(N)=O)NC(=O)[C@H](Cc2ccc(O)cc2)NC(=O)[C@@H](N)CSSC[C@@H](C(=O)N[C@H](C(=O)N[C@@H](CC(N)=O)C(=O)N2CCC[C@H]2C(=O)N[C@@H](CCC(=O)O)C(=O)O)C(C)C)NC1=O (HELM PEPTIDE1{C.Y.N.P.T.T.Y.Q.M.C.V.N.P.E}$PEPTIDE1,PEPTIDE1,1:R3-10:R3$$$V2.0)	inactive	
CSCC[C@@H]1NC(=O)[C@H](CCC(N)=O)NC(=O)[C@H](Cc2ccc(O)cc2)NC(=O)[C@H]([C@@H](C)O)NC(=O)[C@H]([C@@H](C)O)NC(=O)[C@@H]2CCCN2C(=O)[C@H](CC(N)=O)NC(=O)[C@H](Cc2ccc(O)cc2)NC(=O)[C@@H](N)CSSC[C@@H](C(=O)N[C@H](C(=O)N[C@@H](CC(N)=O)C(=O)O)C(C)C)NC1=O (HELM PEPTIDE1{C.Y.N.P.T.T.Y.Q.M.C.V.N}$PEPTIDE1,PEPTIDE1,1:R3-10:R3$$$V2.0)	inactive	
CSCC[C@@H]1NC(=O)[C@H](CCC(N)=O)NC(=O)[C@H](Cc2ccc(O)cc2)NC(=O)[C@H]([C@@H](C)O)NC(=O)[C@H]([C@@H](C)O)NC(=O)[C@@H]2CCCN2C(=O)[C@H](CC(N)=O)NC(=O)[C@H](Cc2ccc(O)cc2)NC(=O)[C@@H](N)CSSC[C@@H](C(=O)N[C@H](C(=O)O)C(C)C)NC1=O (HELM PEPTIDE1{C.Y.N.P.T.T.Y.Q.M.C.V}$PEPTIDE1,PEPTIDE1,1:R3-10:R3$$$V2.0)	inactive	
CSCC[C@@H]1NC(=O)[C@H](CCC(N)=O)NC(=O)[C@H](Cc2ccc(O)cc2)NC(=O)[C@H]([C@@H](C)O)NC(=O)[C@H]([C@@H](C)O)NC(=O)[C@@H]2CCCN2C(=O)[C@H](CC(N)=O)NC(=O)[C@H](Cc2ccc(O)cc2)NC(=O)[C@@H](N)CSSC[C@@H](C(=O)O)NC(=O)[C@H](CC(=O)O)NC1=O (HELM PEPTIDE1{C.Y.N.P.T.T.Y.Q.M.D.C}$PEPTIDE1,PEPTIDE1,1:R3-11:R3$$$V2.0)		80
C[C@@H](O)[C@@H]1NC(=O)[C@H]([C@@H](C)O)NC(=O)[C@@H]2CCCN2C(=O)[C@H](CC(N)=O)NC(=O)[C@H](Cc2ccc(O)cc2)NC(=O)[C@@H](N)CSSC[C@@H](C(=O)O)NC(=O)[C@H](CCC(N)=O)NC(=O)[C@H](CCC(N)=O)NC(=O)[C@H](Cc2ccc(O)cc2)NC1=O (HELM PEPTIDE1{C.Y.N.P.T.T.Y.Q.Q.C}$PEPTIDE1,PEPTIDE1,1:R3-10:R3$$$V2.0)		73
C[C@@H](O)[C@@H]1NC(=O)[C@H]([C@@H](C)O)NC(=O)[C@@H]2CCCN2C(=O)[C@H](CC(N)=O)NC(=O)[C@H](Cc2ccc(O)cc2)NC(=O)[C@@H](N)CSSC[C@@H](C(=O)O)NC(=O)[C@H](CC[S+](C)[O-])NC(=O)[C@H](CCC(N)=O)NC(=O)[C@H](Cc2ccc(O)cc2)NC1=O (some centres undefined) (HELM PEPTIDE1{C.Y.N.P.T.T.Y.Q.[CS(=O)CC[C@H](N[*:1])C(=O)[*:2]].C}$PEPTIDE1,PEPTIDE1,1:R3-10:R3$$$V2.0)		73
CCCC[C@@H]1NC(=O)[C@H](CCC(N)=O)NC(=O)[C@H](Cc2ccc(O)cc2)NC(=O)[C@H]([C@@H](C)O)NC(=O)[C@H]([C@@H](C)O)NC(=O)[C@@H]2CCCN2C(=O)[C@H](CC(N)=O)NC(=O)[C@H](Cc2ccc(O)cc2)NC(=O)[C@@H](N)CSSC[C@@H](C(=O)O)NC1=O (HELM PEPTIDE1{C.Y.N.P.T.T.Y.Q.[Nle].C}$PEPTIDE1,PEPTIDE1,1:R3-10:R3$$$V2.0)		73
CC(C)C[C@H](N)C(=O)N[C@H]1CSSC[C@@H](C(=O)N[C@@H](CC(=O)O)C(=O)O)NC(=O)[C@H](CCC(N)=O)NC(=O)[C@H](Cc2ccc(O)cc2)NC(=O)[C@H]([C@@H](C)O)NC(=O)[C@H]([C@@H](C)O)NC(=O)[C@@H]2CCCN2C(=O)[C@H](CC(N)=O)NC1=O (HELM PEPTIDE1{L.C.N.P.T.T.Y.Q.C.D}$PEPTIDE1,PEPTIDE1,2:R3-9:R3$$$V2.0)	inactive	
CSCC[C@@H]1NC(=O)[C@H](CCC(N)=O)NC(=O)[C@H](Cc2ccc(O)cc2)NC(=O)[C@H]([C@@H](C)O)NC(=O)[C@H]([C@@H](C)O)NC(=O)[C@@H]2CCCN2C(=O)[C@H](CC(N)=O)NC(=O)[C@H](Cc2ccc(O)cc2)NC(=O)[C@@H](NC(=O)[C@H](CCSC)NC(=O)[C@@H](N)CC(C)C)CSSC[C@@H](C(=O)O)NC1=O (HELM PEPTIDE1{L.M.C.Y.N.P.T.T.Y.Q.M.C}$PEPTIDE1,PEPTIDE1,3:R3-12:R3$$$V2.0)	Active	
CSCC[C@@H]1NC(=O)[C@H](CCC(N)=O)NC(=O)[C@H](Cc2ccc(O)cc2)NC(=O)[C@H]([C@@H](C)O)NC(=O)[C@H]([C@@H](C)O)NC(=O)[C@@H]2CCCN2C(=O)[C@H](CC(N)=O)NC(=O)[C@H](Cc2ccc(O)cc2)NC(=O)[C@@H](NC(=O)[C@@H](N)CCSC)CSSC[C@@H](C(=O)O)NC1=O (HELM PEPTIDE1{M.C.Y.N.P.T.T.Y.Q.M.C}$PEPTIDE1,PEPTIDE1,2:R3-11:R3$$$V2.0)		64
